Test results: ChEMBL document CHEMBL4033643, “Synthesis and in vitro antitumour activity of crassalactone D, its stereoisomers and novel cinnamic ester derivatives” (Eur J Med Chem, 2017)
Calls of active or inactive are those of the source. No cut-off for these calls is given here.

Columns and labels:
K562 [1] = assay: Induction of apoptosis in human K562 cells assessed as total necrotic cells by Annexin V-FITC/propidium iodide staining based flow cytometry (reference value: 0.23%); type: functional
K562 [2] = assay: Induction of apoptosis in human K562 cells assessed as decrease in Bcl-2 expression level by Western blot analysis; type: functional, cell-based
Summary of the method: (§1)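 Western blot of treated K562 cells for Bcl-2, Bax, activated caspase 3 and cleaved PARP (85 kDa fragment). Blots developed by ECL, with band expression quantified by densitometry against an untreated control sample.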

K562 [3] = assay: Induction of apoptosis in human K562 cells assessed as total viable cells by Annexin V-FITC/propidium iodide staining based flow cytometry (reference value: 92.45%); type: functional
HeLa = assay: Cytotoxicity against human HeLa cells assessed as reduction in cell viability after 72 hrs by MTT assay; type: functional, cell-based
K562 [4] = assay: Cell cycle arrest in human K562 cells assessed as total cell levels at S phase at IC50 after 72 hrs by propidium iodide staining based flow cytometry (reference value: 36.49%); type: functional
A549 = assay: Cytotoxicity against human A549 cells assessed as reduction in cell viability after 72 hrs by MTT assay; type: functional, cell-based; settings: A549, 72 h
Jurkat = assay: Cytotoxicity against human Jurkat cells assessed as reduction in cell viability after 72 hrs by MTT assay; type: functional, cell-based
K562 [5] = assay: Cell cycle arrest in human K562 cells assessed as accumulation at G2/M phase at IC50 after 72 hrs by propidium iodide staining based flow cytometry (reference value: 19.01%); type: functional
K562 [6] = assay: Induction of apoptosis in human K562 cells assessed as increase in Bax expression level by Western blot analysis; type: functional, cell-based; summary of the method: as §1
K562 [7] = assay: Cell cycle arrest in human K562 cells assessed as accumulation at sub G1 phase at IC50 after 72 hrs by propidium iodide staining based flow cytometry (reference value: 1.48%); type: functional
K562 [8] = assay: Cytotoxicity against human K562 cells assessed as reduction in cell viability after 72 hrs by MTT assay; type: functional, cell-based; settings: K562, 72 h
Raji = assay: Cytotoxicity against human Raji cells assessed as reduction in cell viability after 72 hrs by MTT assay; type: functional, cell-based
K562 [9] = assay: Induction of apoptosis in human K562 cells assessed as specific apoptosis by Annexin V-FITC/propidium iodide staining based flow cytometry; type: functional; design: concentration or dose not given beside the values
K562 [10] = assay: Induction of apoptosis in human K562 cells assessed as gated necrotic cells by Annexin V-FITC/propidium iodide staining based flow cytometry (reference value: 0.24%); type: functional
K562 [11] = assay: Induction of apoptosis in human K562 cells assessed as gated early apoptotic cells by Annexin V-FITC/propidium iodide staining based flow cytometry (reference value: 3.18%); type: functional
K562 [12] = assay: Induction of apoptosis in human K562 cells assessed as gated viable cells by Annexin V-FITC/propidium iodide staining based flow cytometry (reference value: 95.78%); type: functional
MRC5 = assay: Cytotoxicity against human MRC5 cells assessed as reduction in cell viability after 72 hrs by MTT assay; type: cell-based; settings: MRC5, 72 h
K562 [13] = assay: Induction of apoptosis in human K562 cells assessed as total early apoptotic cells by Annexin V-FITC/propidium iodide staining based flow cytometry (reference value: 3.07%); type: functional
K562 [14] = assay: Cell cycle arrest in human K562 cells assessed as total cell levels at G0/G1 phase at IC50 after 72 hrs by propidium iodide staining based flow cytometry (reference value: 39.97%); type: functional
MCF7 = assay: Cytotoxicity against human MCF7 cells assessed as reduction in cell viability after 72 hrs by MTT assay; type: functional, cell-based; settings: MCF7, 72 h
K562 [15] = assay: Induction of apoptosis in human K562 cells assessed as total late apoptotic cells by Annexin V-FITC/propidium iodide staining based flow cytometry (reference value: 0.77%); type: functional
K562 [16] = assay: Cell cycle arrest in human K562 cells assessed as total cell levels at G2/M phase at IC50 after 72 hrs by propidium iodide staining based flow cytometry (reference value: 14.31%); type: functional
K562 [17] = assay: Cell cycle arrest in human K562 cells assessed as total cell levels at M4 phase at IC50 after 72 hrs by propidium iodide staining based flow cytometry (reference value: 0.50%); type: functional
HL-60 = assay: Cytotoxicity against human HL60 cells assessed as reduction in cell viability after 72 hrs by MTT assay; type: functional, cell-based; settings: HL-60, 72 h
K562 [18] = assay: Cell cycle arrest in human K562 cells assessed as accumulation at G0/G1 phase at IC50 after 72 hrs by propidium iodide staining based flow cytometry (reference value: 38.48%); type: functional
MDA-MB-231 = assay: Cytotoxicity against human MDA-MB-231 cells assessed as reduction in cell viability after 72 hrs by MTT assay; type: functional, cell-based; settings: MDA-MB-231, 72 h
K562 [19] = assay: Cell cycle arrest in human K562 cells assessed as accumulation at S phase at IC50 after 72 hrs by propidium iodide staining based flow cytometry (reference value: 41.03%); type: functional
K562 [20] = assay: Induction of apoptosis in human K562 cells assessed as gated late apoptotic cells by Annexin V-FITC/propidium iodide staining based flow cytometry (reference value: 0.88%); type: functional
K562 [21] = assay: Induction of apoptosis in human K562 cells assessed as specific necrosis by Annexin V-FITC/propidium iodide staining based flow cytometry; type: functional; design: concentration or dose not given beside the values

SMILES	Activity (K562 [1]) [%]	Activity (K562 [2])	Activity (K562 [3]) [%]	IC50 (HeLa) [µM]	Activity (K562 [4]) [%]	IC50 (A549) [µM]	IC50 (Jurkat) [µM]	Activity (K562 [5]) [%]	Activity (K562 [6])	Activity (K562 [7]) [%]	IC50 (K562 [8]) [µM]	IC50 (Raji) [µM]	Activity (K562 [9]) [%]	Activity (K562 [10]) [%]	Activity (K562 [11]) [%]	Activity (K562 [12]) [%]	IC50 (MRC5) [µM]	Activity (K562 [13]) [%]	Activity (K562 [14]) [%]	IC50 (MCF7) [µM]	also measured
O=C1C=C[C@@]2(C[C@H](OC(=O)/C=C/c3ccc([N+](=O)[O-])cc3)[C@@H](c3ccccc3)O2)O1	1.64	inactive	73.05	9.45	34.91	56.2	86.5	25.14	Active	2.93	7.45	> 100	10.54	1.89	11.87	84.01	> 100	10.32	31.72	12.5	Activity (K562 [15]): 1.94%; Activity (K562 [16]): 22.88%; Activity (K562 [17]): 2.67%; IC50 (HL-60): 1.32 µM; Activity (K562 [18]): 33.85%; IC50 (MDA-MB-231): > 100 µM; Activity (K562 [19]): 38.08%; Activity (K562 [20]): 2.23%; Activity (K562 [21]): 2.18%
O=C1C=C[C@]2(C[C@H](OC(=O)/C=C/c3ccccc3)[C@@H](c3ccccc3)O2)O1	0.05	Active	3.9	1.15	28.7	14.6	0.21	23.78	Active	28.63	20.7	6.68	83.35	0.09	79.11	15.88	> 100	59.12	14.21	1.65	Activity (K562 [15]): 3.27%; Activity (K562 [16]): 21.08%; Activity (K562 [17]): 25.37%; IC50 (HL-60): 10 µM; Activity (K562 [18]): 16.04%; IC50 (MDA-MB-231): 5.45 µM; Activity (K562 [19]): 31.55%; Activity (K562 [20]): 4.92%; Activity (K562 [21]): 4.06%
O=C1C=C[C@]2(C[C@H](O)[C@H](c3ccccc3)O2)O1	1.07	Active	74.8	35.4	13.07	35.2	1.01	66.56	Active	1.09	1.21	8.84	7.78	1.25	3.35	87.3	> 100	2.87	11.56	11	Activity (K562 [15]): 6.94%; Activity (K562 [16]): 51.44%; Activity (K562 [17]): 0.6%; IC50 (HL-60): 6.11 µM; Activity (K562 [18]): 15.18%; IC50 (MDA-MB-231): 45.1 µM; Activity (K562 [19]): 17.17%; Activity (K562 [20]): 8.1%; Activity (K562 [21]): 2.84%
O=C1C=C[C@]2(C[C@H](OC(=O)/C=C/c3ccc(F)cc3)[C@@H](c3ccccc3)O2)O1	0.78	inactive	81.7	6.12	26.82	> 100	15.6	29.4	Active	2.02	8.45	34.1	8.05	0.83	9.86	87.45	> 100	9.21	37.36	9.65	Activity (K562 [15]): 1.73%; Activity (K562 [16]): 27.34%; Activity (K562 [17]): 1.87%; IC50 (HL-60): 24.1 µM; Activity (K562 [18]): 40.27%; IC50 (MDA-MB-231): > 100 µM; Activity (K562 [19]): 28.31%; Activity (K562 [20]): 1.85%; Activity (K562 [21]): 3.28%
